Laboratory results: ChEMBL document CHEMBL4038327, “Inhibitory Kappa B Kinase α (IKKα) Inhibitors That Recapitulate Their Selectivity in Cells against Isoform-Related Biomarkers” (J Med Chem, 2017)

Target: T1, Serine/threonine-protein kinase D1 (Homo sapiens) (UniProt Q15139)
T1 sequence (whole entry): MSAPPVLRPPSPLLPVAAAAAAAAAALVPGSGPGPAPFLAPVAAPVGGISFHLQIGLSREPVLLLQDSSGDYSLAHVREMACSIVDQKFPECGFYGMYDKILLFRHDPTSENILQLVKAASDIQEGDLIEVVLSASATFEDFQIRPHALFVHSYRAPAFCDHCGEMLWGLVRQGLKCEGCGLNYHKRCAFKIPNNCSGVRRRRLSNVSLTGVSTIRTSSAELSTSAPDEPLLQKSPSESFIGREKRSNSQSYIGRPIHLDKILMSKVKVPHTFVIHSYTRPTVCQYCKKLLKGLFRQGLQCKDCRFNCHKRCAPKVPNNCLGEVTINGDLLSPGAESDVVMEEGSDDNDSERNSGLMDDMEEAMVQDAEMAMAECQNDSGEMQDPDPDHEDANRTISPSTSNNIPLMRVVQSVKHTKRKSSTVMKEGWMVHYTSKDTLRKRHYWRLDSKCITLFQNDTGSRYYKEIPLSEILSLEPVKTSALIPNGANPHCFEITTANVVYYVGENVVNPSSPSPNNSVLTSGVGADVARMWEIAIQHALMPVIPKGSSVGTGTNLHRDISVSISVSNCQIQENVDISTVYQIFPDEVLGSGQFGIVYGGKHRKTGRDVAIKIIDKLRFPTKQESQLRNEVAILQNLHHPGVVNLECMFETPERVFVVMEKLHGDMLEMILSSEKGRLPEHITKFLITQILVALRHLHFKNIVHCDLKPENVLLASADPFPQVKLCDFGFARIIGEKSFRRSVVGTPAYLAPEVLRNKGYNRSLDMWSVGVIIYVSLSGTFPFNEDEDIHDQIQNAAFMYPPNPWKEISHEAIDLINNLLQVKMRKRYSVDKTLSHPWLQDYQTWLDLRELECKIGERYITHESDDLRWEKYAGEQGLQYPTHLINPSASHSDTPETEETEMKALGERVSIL
Assay: Inhibition of N-terminal His6 tagged recombinant human full length PKCmu expressed in Sf21 cells at 10 uM relative to control
Method in brief: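 Outsourced commercial kinase panel run at a single concentration, with duplicate assay points.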

## N#Cc1c[nH]c2nc(N)nc(-c3ccc(S(N)(=O)=O)cc3)c12
  inhibition: > 80%
